An excerpt weighted towards active compounds, which were near 1.5% of everything screened.
Runt-CBFb FRET – inhibitors of RUNX1 Runt–CBFb binding, primary screen, biochemical, FRET, Cerulean-Runt, Venus-CBFb, uHTS. Runt-related transcription factor 1 (Homo sapiens) + Core-binding factor subunit beta …. 220,000 tested, 0.46% active. AID 1496, 2009. inhibition, % at 20 µM. Cerulean-Runt/Venus-CBFb FRET ratio 530/480, 1 h;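 active means inhibition over about 50% at 20 µM in the single-dose screen, limit read from the data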;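 further: 0% = DMSO wells and 100% = excess unlabeled CBFb competitor control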
Target sequence (Q01196 whole entry, looked up): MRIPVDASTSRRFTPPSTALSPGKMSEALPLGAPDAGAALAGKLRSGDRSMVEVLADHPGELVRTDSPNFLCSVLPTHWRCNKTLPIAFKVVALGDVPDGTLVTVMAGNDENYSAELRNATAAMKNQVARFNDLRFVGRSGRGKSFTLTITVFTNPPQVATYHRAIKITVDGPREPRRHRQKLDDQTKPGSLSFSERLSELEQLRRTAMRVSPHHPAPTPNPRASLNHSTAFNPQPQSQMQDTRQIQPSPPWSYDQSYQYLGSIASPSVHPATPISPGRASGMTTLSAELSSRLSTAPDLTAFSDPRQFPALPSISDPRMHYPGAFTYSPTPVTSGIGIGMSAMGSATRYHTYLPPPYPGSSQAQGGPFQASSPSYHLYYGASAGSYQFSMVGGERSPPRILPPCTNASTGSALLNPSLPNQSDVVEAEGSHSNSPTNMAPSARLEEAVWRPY
Target sequence (Q13951 whole entry, looked up): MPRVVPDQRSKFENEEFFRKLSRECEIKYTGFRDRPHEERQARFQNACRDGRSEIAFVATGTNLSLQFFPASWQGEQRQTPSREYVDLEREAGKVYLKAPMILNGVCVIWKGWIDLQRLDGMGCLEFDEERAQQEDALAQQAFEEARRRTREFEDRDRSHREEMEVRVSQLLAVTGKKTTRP
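Measured by: fluorescence energy transfer, 422 nm excitation, 530/480 nm emission; test system: Cerulean-tagged RUNX1 Runt domain (FRET donor) fusion protein; buffer or medium: Tris pH 7.5 buffer with BSA; compound: one dose, 20 µM compound, 1% DMSO; times: two 1 h room-temperature incubations shielded from light; benchmarks: unlabeled CBFb 5 µM, positive control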
CaV13 FRET inh – Disruptors of the CACNA1D IQ motif to Ca2+-dependent inactivation inhibitor domain association, primary screening, Förster resonance energy transfer in intact living …. inhibition, % at 12.3 µM. HEK cells, CFP/YFP FRET ICDI-IQ, plate reader, 10 min; percent FRET-ratio fall versus neutral wells. 340,000 tested, 0.098% active;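 active means mean replicate inhibition of at least 30% and at least 1% of replicates passing that level; inconclusive means only one of the two criteria is met; inactive means neither criterion is met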;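 further: 0% = median of the neutral control wells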
RanGTP-Imp inh – inhibitors of RanGTP-importin-beta interaction, primary screen, biochemical, FRET, CFP-Ran, YFP-importin-beta, homogeneous; cell-free CFP-Ran/YFP-importin-beta FRET ratio; inhibition, % (concentration not given with the values); 300,000 tested, 1.1% active;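 active means more than half of the replicate wells show a fall in the fluorescence ratio signal beyond about 16%, limit read from the data, passing the limit was not always enough; inconclusive means exactly half of the replicate wells pass the set limit; inactive means fewer than half of replicates pass the limit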;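 further: 0% = DMSO wells and 100% = Ran loaded with GDP instead of GTP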
Runt-SMMHC FRET – inhibitors of RUNX1 Runt–CBFb-SMMHC binding, primary screen, biochemical, FRET, Cerulean-Runt, Venus-CBFb-SMMHC, uHTS; Cerulean-Runt/Venus-CBFb-SMMHC FRET ratio 530/480, 1 h; inhibition, % at 20 µM; 220,000 tested, 0.74% active; AID 1434, 2008;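 active means mean inhibition across duplicate retests at 20 µM reaching about 50%, limit read from the data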;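 further: 0% = DMSO wells and 100% = wells with excess untagged CBFb-SMMHC; inhibitors lower the FRET ratio by blocking Runt binding to CBFb-SMMHC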
Hck-Nef inh – inhibitors of Nef-activated human Hck kinase, primary screen, biochemical, Z-Lyte FRET, 384-well, Hck-YEEI; Tyrosine-protein kinase HCK (Homo sapiens), P08631; inhibition, % at 20 µM; Recombinant Hck-YEEI plus Nef, Z-Lyte FRET kinase assay; 220,000 tested, 0.68% active;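 active means Hck-Nef kinase inhibition above about 50%, limit read from the data; inactive means inhibition below that limit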;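 further: 0% = DMSO with Hck plus Nef and 100% = Hck alone without Nef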
YIC FRET counter – YIC intramolecular FRET probe signal interference, dose response, counter-screen for RanGTP-importin-beta inhibitor project, biochemical, fluorescence FRET. shares compounds with RanGTP-Imp inh. Purified YIC probe, intramolecular FRET ratio YFP/CFP. IC50, µM. 1,000 tested, 40% active. AID 435026, 2010;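 active means fitted half-maximal inhibitory concentration no more than tenfold above the top dose tested; inconclusive means flat fit with 30 to 70% activity, or poor fit; inactive means half-maximal concentration beyond tenfold above the top dose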
Starred values were filed as active, the others as inactive; ? = inconclusive; / = not tested or not shown.

SMILES | Runt-CBFb FRET | CaV13 FRET inh | RanGTP-Imp inh | Runt-SMMHC FRET | Hck-Nef inh | YIC FRET counter
CN1CCN(CC(=O)Nc2ccccc2C(F)(F)F)CC1 | / | -3.7 | -1.4 | / | / | /
C[C@@H]1ON(C)[C@H]2C[C@H]3c4cc(-c5cc6ccccc6o5)ccc4CCN3C[C@@H]12 | / | -4.7 | / | / | / | /
COc1ccc(C2NC(=S)NC3=C2CCCC3=C2SCCS2)cc1 (centres undefined) | -4.7 | -7.2 | 18.4* | -2.2 | 19.8 | >50
COCC(=O)Nc1nnc(COc2ccc(Cl)cc2)s1 | 0.0 | -4.9 | 25.9* | -3.5 | 4.9 | >50
Cc1ccc2cc(C#N)c(N3CCCN(C(=S)NCCCN(C)C)CC3)nc2c1 | / | -17.5 | 18.9* | / | / | 25.1*
CC1CC(C)CN(C(=O)COC(=O)COc2ccccc2C#N)C1 (centres undefined) | / | -2.3 | / | / | / | /
COc1ccc(-n2c(C)cc(/C=C3/SC(=S)N(C)C3=O)c2C)cc1 | -6.8 | -3.0 | 22.8* | -50.7 | 3.0 | >50
COc1cc(OC)cc(-c2c(-c3cccs3)c3cc(-c4ccc(OCc5ccccc5)cc4)ccc3n2C)c1 | / | -4.6 | / | / | / | /
CC1=NN(C(=O)Cn2nc([N+](=O)[O-])cc2C)C(O)(C(F)(F)F)C1 (centres undefined) | -0.1 | -5.3 | 18.0* | -0.6 | 3.0 | >50
Cc1ccc(S(=O)(=O)N2CCCN(c3nc4cc(C)ccc4cc3C#N)CC2)cc1 | 8.0 | -13.7 | 32.0* | 48.4 | -0.2 | 27.9*
Cn1cnnc1SCC(=O)c1cc2ccccc2oc1=O | 13.0 | -8.4 | 18.0* | 5.1 | -1.3 | >50
Cc1ccc2nc(NCCNC(=O)c3ccccc3)c(C#N)cc2c1 | / | 3.3 | 49.2* | / | / | 4.66*
COC(=O)C1=C(O)/C(=C\c2cc(C)n(-c3ccccc3C)c2C)N=C1C | 9.5 | -7.5 | 19.7* | 16.5 | 15.9 | 43.9*
COc1ccccc1CNC(=O)COC(=O)Cc1ccc(Cl)cc1 | 0.4 | -3.8 | 16.9* | -5.1 | 0.0 | >50
COc1ccc(C(=O)N2CCN(c3nc4cc(C)ccc4cc3C#N)CC2)c(OC)c1 | 7.9 | -3.9 | 3.1 | 9.8 | 3.5 | /
Cc1ccccc1N=Cc1c(O)n(-c2nccs2)c(=O)c2ccccc12 | -44.9 | -52.3 | ? | -60.8 | 3.5 | /
COc1cccc(C(=O)Nc2cc(C(=O)NCCc3ccccc3)ccc2Cl)c1 | 3.2 | -9.3 | 6.4 | 6.7 | 3.3 | /
CN1CCN(C(=O)c2ccccc2Nc2ccc(SC(F)F)cc2)CC1 | -0.3 | -0.9 | 18.8* | 2.1 | 19.8 | >50
COc1ccc(C(=O)N2CCCC(c3cc(C(=O)NCc4ccccc4)no3)C2)cc1 (centres undefined) | / | -5.7 | / | / | / | /
O=C(N/N=C/c1cccc([N+](=O)[O-])c1)c1cc(-c2ccc3c4c(cccc24)CC3)n[nH]1 | -2.8 | -4.4 | -1.0 | -11.6 | 9.7 | /
COc1cc(NC(=O)Cn2ncc(Cl)c(Cl)c2=O)c(C)cc1[N+](=O)[O-] | -0.4 | -4.4 | 27.4* | -3.6 | 15.9 | >50
Cc1cccc2cc(C#N)c(NCCNC(=S)NCCCN3CCOCC3)nc12 | 39.8 | -4.0 | 18.7* | 64.1* | 14.6 | 48.1*
CCOC(=O)/C(C#N)=C1/C=Nc2ccccc2N1 | -8.5 | -5.2 | 26.6* | -33.3 | -4.9 | >26
CCn1c(C)c(C(C)=O)c(N2CCC(C(N)=O)CC2)nc1=S | -0.4 | -4.8 | 3.0 | -2.3 | 0.0 | /
CCC(Cc1ccccc1)NC(=O)C1CC1 (centres undefined) | / | -5.7 | -1.3 | / | / | /
SMILES | Runt-CBFb FRET | CaV13 FRET inh | RanGTP-Imp inh | Runt-SMMHC FRET | Hck-Nef inh | YIC FRET counter
Cc1ccc(C(=O)NCc2ccco2)cc1S(=O)(=O)N1CCOCC1 | / | -3.5 | 25.2* | -11.1 | 0.8 | >50
CC(C)OC(=O)CC(=O)CSc1nc2c(c(-c3cccs3)c1C#N)CCC2 | 6.1 | -18.3 | ? | 7.4 | 5.1 | /
O=c1c2ccccc2sn1-c1ccc(S(=O)(=O)N2CCCCC2)cc1 | / | -7.9 | 6.3 | / | -0.4 | /
COc1ccc(-c2oc3ncn(CCN4CCOCC4)c(=N)c3c2-c2ccc(OC)cc2)cc1 | -1.5 | -5.7 | -0.4 | 1.7 | 19.6 | /
COc1ccc(C2C3=C(CCCC3=O)Nc3ccc4ncccc4c32)cc1OC (centres undefined) | 1.6 | 0.1 | 2.4 | 7.3 | 14.3 | /
Cc1sc(NC(=O)c2oc3ccccc3c2C)c(C#N)c1C | 3.3 | -5.8 | 25.2* | -0.7 | 7.3 | >50
O=c1nc(-c2ccccc2Cl)c2cc(F)ccc2[nH]1 | / | -6.0 | 25.0* | / | / | >50
O=C(CCNC(=O)c1ccc(Br)cc1)NNC(=O)c1ccccc1 | / | -4.2 | / | / | / | /
COc1ccccc1CNC(=O)COc1cccc(-n2cnnn2)c1 | / | -3.4 | 0.0 | / | / | /
Cc1cccc(Oc2nc3ccccn3c(=O)c2/C=C(\C#N)C(=O)NC2CCS(=O)(=O)C2)c1 (centres undefined) | 4.2 | -0.7 | 26.9* | 80.6* | 11.2 | 47.7*
NC(=O)c1sc2nccc(Nc3ccccc3)c2c1N | 23.2 | -4.6 | 39.1* | 42.5 | 41.9 | >50
Cn1nc(-c2ccc(Cl)cc2)c2cc(C(=O)N3CCN(c4ccccn4)CC3)sc21 | -14.9 | / | -1.3 | -15.5 | -0.1 | /
O=c1cc(N2CCC3(CC2)OCCO3)[nH]c(=O)n1-c1ccc(Br)cc1 | -0.3 | / | 16.8* | 2.0 | 6.5 | >50
Cc1c(Cl)c([N+](=O)[O-])nn1CCCC(=O)Nc1sc2c(c1C(N)=O)CCC(C)C2 (centres undefined) | -0.7 | -6.4 | 24.4* | 2.7 | -1.3 | >50
O=C1NC(c2ccc(Br)cc2)Nc2sc3c(c21)CCC3 (centres undefined) | 10.2 | -3.3 | -3.9 | -10.8 | -0.5 | /
N#CC1=C(N)SC(N)=C(C#N)C1c1cccc(O)c1 | 23.3 | 1.7 | 21.7* | 31.5 | 3.8 | >50
COc1c2ccccc2nc2ccccc12 | / | -0.5 | 41.4* | / | / | 13.5*
COc1ccc(C(=O)Nc2sc3c(c2C#N)CCN(C(C)=O)C3)cc1 | 41.1 | 12.8 | 42.0* | 61.9* | 26.2 | >50
CC(=O)C1=C(C)N(Cc2ccc(Cl)cc2)C(=S)NC1c1ccccc1 (centres undefined) | / | -2.3 | / | / | / | /
Cc1ccc(CCN2CC(C(=O)NC(C)C)CC2=O)cc1 (centres undefined) | / | -3.9 | -1.0 | / | / | /
O=C(O)c1c[nH]c2ccc([N+](=O)[O-])cc2c1=O | / | -2.5 | / | / | / | /
OCCNc1c2ccccc2nc2ccccc12 | 108.8* | 50.9* | 39.9* | 116.4* | 34.4 | 4.89*
CC1(C)Cc2c(c(N3CCOCC3)nc3sc(C(N)=O)c(N)c23)CO1 | 29.5 | -5.0 | 6.5 | -5.3 | 25.0 | /
COc1ccc(NC(=O)Cn2nc(C(=O)O)c3ccccc3c2=O)cc1Cl | / | -4.1 | 3.3 | / | / | /
O=C(c1cc2c(=O)n3ccccc3nc2s1)N1CCN(c2cccc(Cl)c2)CC1 | / | -3.6 | 29.4* | / | / | >50

Screening results deposited in PubChem BioAssay by several laboratories.
